Reference: ChEMBL document CHEMBL1811821, “Cystic fibrosis: a new target for 4-Imidazo[2,1-b]thiazole-1,4-dihydropyridines” (J Med Chem, 2011)
The source made the active and inactive calls. The calls are words filed in the database; no cut-off is given here.

Experiments:
[1] = system: Cystic fibrosis transmembrane conductance regulator (Homo sapiens), P13569 [F508del]; assay: Activity at CFTR F508 deletion mutant expressed in forskolin-stimulated FRT cells assessed as maximal increase in iodine influx measured as YFP quenching rate at 0.2 uM after 24 hrs by fluorescence assay; format: cell-based
Summary of the method: (§1)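 ΔF508-CFTR and halide-sensitive YFP coexpressed in FRT cells, held at 27 °C for 24 h for rescue, then stimulated 30–40 min with 20 μM forskolin with or without compound at 0.2, 2 and 20 μM. Fluorescence read before and after I– addition (100 mM final). Normalized decay fitted exponentially for maximal quenching rate; dose–response fitted with Hill equation for potency and maximal effect. Three independent determinations.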

[2] = Bronchodilatory activity in guinea pig trachea assessed as inhibition of carbachol-induced contraction; format: functional, tissue-based, Cavia porcellus
[3] = Negative ionotropic activity in potassium depolarized guinea pig longitudinal smooth muscle assessed as inhibition of calcium-induced contraction; format: functional, Cavia porcellus
[4] = Binding affinity to CFTR F508 deletion mutant expressed in forskolin-stimulated FRT cells assessed as increase in iodine influx measured as YFP quenching rate after 24 hrs by fluorescence assay; format: cell-based; summary of the method: as §1
Cavia porcellus [5] = species: Cavia porcellus; assay: Negative ionotropic activity in potassium depolarized guinea pig longitudinal smooth muscle assessed as inhibition of calcium-induced contraction at 5 X 10^-8 M; format: functional
[6] = system: Cystic fibrosis transmembrane conductance regulator (Homo sapiens), P13569 [F508del]; assay: Activity at CFTR F508 deletion mutant expressed in forskolin-stimulated FRT cells assessed as maximal increase in iodine influx measured as YFP quenching rate after 24 hrs by fluorescence assay; format: cell-based; summary of the method: as §1
[7] = Negative chronotropic activity against potassium-induced contraction in guinea pig right atrium assessed as decrease atrial rate at 10^-5 M relative to control; format: functional; conditions: Cavia porcellus, Cardiac atrium
Summary of the method: (§2)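 Spontaneously beating isolated guinea pig right atrium, pretreatment rate 165–190 beats/min. Drugs added cumulatively. Decrease in atrial rate expressed as percent change from control, n = 7–8. […] Control versus treated tested at each concentration by Student's t-test, P < 0.05. Mean ± SEM.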

[8] = Negative ionotropic activity against potassium-induced contraction in guinea pig left atrium assessed as […] at 10^-6 M relative to control; format: functional; conditions: Cavia porcellus, Cardiac atrium
Summary of the method: (§3)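 Isolated guinea pig left atrium paced at 1 Hz. Drugs added cumulatively. Negative inotropic effect expressed as percent change from control, n = 5–6. […] Student's t-test against control at each concentration, P < 0.05. Mean ± SEM.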

[9] = Bronchodilatory activity in guinea pig trachea assessed as inhibition of carbachol-induced contraction at 10^-5 M; format: functional; conditions: Cavia porcellus
[10] = Negative ionotropic activity against potassium-induced contraction in guinea pig left atrium assessed as decrease in developed tension; conditions: Cavia porcellus, Cardiac atrium
Aorta [11] = assay: Vasorelaxant activity in potassium depolarized guinea pig aortic strip assessed as inhibition of calcium-induced contraction at 10^-5 M; format: functional; conditions: Cavia porcellus
Summary of the method: (§4)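 Guinea pig aortic strips depolarized with 80 mM K+, with cumulative drug addition. Relaxation given as mean ± SEM. […] Student's t-test against control, P < 0.05.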

Cavia porcellus [12] = species: Cavia porcellus; assay: Negative ionotropic activity in potassium depolarized guinea pig longitudinal smooth muscle assessed as inhibition of calcium-induced contraction at 10^-5 M; format: functional
[13] = Bronchodilatory activity in guinea pig trachea assessed as inhibition of carbachol-induced contraction at 10^-4 M; format: functional; conditions: Cavia porcellus
[14] = system: Cystic fibrosis transmembrane conductance regulator (Homo sapiens), P13569 [F508del]; assay: Activity at CFTR F508 deletion mutant expressed in forskolin-stimulated FRT cells assessed as maximal increase in iodine influx measured as YFP quenching rate up to 20 uM after 24 hrs by fluorescence assay; format: cell-based; summary of the method: as §1
Cavia porcellus [15] = species: Cavia porcellus; assay: Negative ionotropic activity in potassium depolarized guinea pig longitudinal smooth muscle assessed as inhibition of calcium-induced contraction at 5 X 10^-7 M; format: functional
Cavia porcellus [16] = species: Cavia porcellus; assay: Negative ionotropic activity in potassium depolarized guinea pig longitudinal smooth muscle assessed as inhibition of calcium-induced contraction at 10^-6 M; format: functional
[17] = Ratio EC50 for nifedipine to compound for negative […] activity against potassium-induced contraction in left atrium of guinea pig; format: functional, Cavia porcellus, Cardiac atrium
Aorta [18] = assay: Vasorelaxant activity in potassium depolarized guinea pig aortic strip assessed as inhibition of calcium-induced contraction at 10^-4 M; format: functional; conditions: Cavia porcellus; summary of the method: as §4
[19] = Negative chronotropic activity against potassium-induced contraction in guinea pig right atrium assessed as decrease atrial rate; format: functional, tissue-based; conditions: Cavia porcellus, Cardiac atrium; summary of the method: as §2
Cavia porcellus [20] = species: Cavia porcellus; assay: Negative ionotropic activity in potassium depolarized guinea pig longitudinal smooth muscle assessed as inhibition of calcium-induced contraction at 5 X 10^-5 M; format: functional
[21] = Negative chronotropic activity against potassium-induced contraction in guinea pig right atrium assessed as decrease atrial rate at 10^-4 M relative to control; format: functional; conditions: Cavia porcellus, Cardiac atrium; summary of the method: as §2
[22] = Negative ionotropic activity against potassium-induced contraction in guinea pig left atrium assessed as […] at 10^-4 M relative to control; format: functional; conditions: Cavia porcellus, Cardiac atrium; summary of the method: as §3
Aorta [23] = assay: Vasorelaxant activity in potassium depolarized guinea pig aortic strip assessed as inhibition of calcium-induced contraction at 10^-6 M; format: functional; conditions: Cavia porcellus; summary of the method: as §4
[24] = Ratio EC50 for negative chronotropic activity against potassium-induced contraction in guinea pig right atrium to EC50 for negative […] activity against potassium-induced contraction in guinea pig left atrium; format: functional, Cavia porcellus, Cardiac atrium
[25] = Negative ionotropic activity against potassium-induced contraction in guinea pig left atrium assessed as […] at 10^-5 M relative to control; format: functional; conditions: Cavia porcellus, Cardiac atrium; summary of the method: as §3

Sequence of Cystic fibrosis transmembrane conductance regulator (Homo sapiens), P13569 [F508del] (P13569 as listed by the source): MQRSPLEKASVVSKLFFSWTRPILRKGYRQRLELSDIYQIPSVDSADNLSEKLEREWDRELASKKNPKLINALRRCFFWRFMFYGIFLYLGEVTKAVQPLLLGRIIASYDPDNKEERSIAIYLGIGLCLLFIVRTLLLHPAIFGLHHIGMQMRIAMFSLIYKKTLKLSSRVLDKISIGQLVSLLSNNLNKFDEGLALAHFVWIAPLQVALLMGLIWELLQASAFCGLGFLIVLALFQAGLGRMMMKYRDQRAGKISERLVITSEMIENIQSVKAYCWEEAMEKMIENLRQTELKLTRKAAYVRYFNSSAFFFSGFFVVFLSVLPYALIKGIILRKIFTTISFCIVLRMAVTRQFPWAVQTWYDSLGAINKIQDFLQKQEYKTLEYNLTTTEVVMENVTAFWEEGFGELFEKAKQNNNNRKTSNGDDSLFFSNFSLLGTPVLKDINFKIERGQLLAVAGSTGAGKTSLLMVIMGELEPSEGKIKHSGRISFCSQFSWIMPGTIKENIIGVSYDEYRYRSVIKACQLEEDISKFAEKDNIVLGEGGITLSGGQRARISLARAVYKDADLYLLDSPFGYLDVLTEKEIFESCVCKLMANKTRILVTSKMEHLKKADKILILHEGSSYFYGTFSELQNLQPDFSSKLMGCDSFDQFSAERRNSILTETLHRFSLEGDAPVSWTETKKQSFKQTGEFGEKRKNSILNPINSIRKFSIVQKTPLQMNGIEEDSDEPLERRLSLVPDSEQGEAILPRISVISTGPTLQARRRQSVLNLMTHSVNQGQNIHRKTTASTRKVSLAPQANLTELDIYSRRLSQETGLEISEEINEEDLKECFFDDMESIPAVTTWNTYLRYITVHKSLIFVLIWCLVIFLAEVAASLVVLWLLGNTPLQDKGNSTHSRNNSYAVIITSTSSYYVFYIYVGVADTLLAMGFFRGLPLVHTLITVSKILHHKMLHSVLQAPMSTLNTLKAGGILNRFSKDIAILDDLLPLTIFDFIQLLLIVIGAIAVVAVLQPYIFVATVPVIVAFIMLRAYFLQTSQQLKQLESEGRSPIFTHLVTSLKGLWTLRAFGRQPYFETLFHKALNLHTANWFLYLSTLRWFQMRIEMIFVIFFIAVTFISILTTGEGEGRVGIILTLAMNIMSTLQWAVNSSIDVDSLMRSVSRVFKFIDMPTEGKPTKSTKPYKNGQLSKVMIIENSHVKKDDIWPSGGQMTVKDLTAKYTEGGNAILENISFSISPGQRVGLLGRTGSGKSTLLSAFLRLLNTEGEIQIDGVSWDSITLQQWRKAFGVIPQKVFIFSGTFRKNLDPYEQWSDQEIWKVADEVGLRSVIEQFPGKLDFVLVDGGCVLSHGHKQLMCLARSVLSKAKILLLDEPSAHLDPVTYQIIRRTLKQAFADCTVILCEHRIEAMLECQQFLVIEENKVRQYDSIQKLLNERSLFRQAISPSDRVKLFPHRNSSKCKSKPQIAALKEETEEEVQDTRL

COC(=O)C1=C(C)NC(C)=C(C(=O)OC)C1c1c(-c2cccc(OC(F)(F)F)c2)nc2sccn12
Activity [1]: inactive | IC50 [2]: 0.058 µM | IC50 [3]: 0.018 µM | Kd [4]: 1.4 µM | inhibition (Cavia porcellus [5]): 76% | Emax [6]: 64 ms-1

C=CCOC(=O)C1=C(C)NC(C)=C(C(=O)OCC=C)C1/C=C/c1ccccc1OC
inhibition at 10 µM [7]: 6% | inhibition at 1 µM [8]: 83% | inhibition at 10 µM [9]: 29% | EC50 [10]: 0.034 µM | IC50 [3]: 0.94 µM | Kd [4]: 0.4 µM | inhibition at 10 µM (Aorta [11]): 1% | Emax [6]: 59 ms-1 | inhibition (Cavia porcellus [12]): 68%

COC(=O)C1=C(C)NC(C)=C(C(=O)OC)C1c1c(-c2cc(OC)c([N+](=O)[O-])cc2OC)nc2sc(Cl)cn12
Activity [1]: inactive | inhibition at 100 µM [13]: 35% | IC50 [3]: 0.074 µM | Activity [14]: inactive | inhibition (Cavia porcellus [15]): 92%

COC(=O)C1=C(C)NC(C)=C(C(=O)OC)C1c1c(Cl)nc2sc(Cl)cn12
Activity [1]: inactive | inhibition (Cavia porcellus [16]): 60% | inhibition at 100 µM [13]: 87% | Ratio EC50 [17]: 2.6 | IC50 [2]: 3.66 µM | IC50 [3]: 0.68 µM | Kd [4]: 6.8 µM | Emax [6]: 60 ms-1

COC(=O)C1=C(C)NC(C)=C(C(=O)OC)C1c1c(Cl)nc2scc(C)n12
Activity [1]: inactive | Ratio EC50 [17]: 2.6 | IC50 [3]: 0.51 µM | Kd [4]: 21.4 µM | Emax [6]: 60 ms-1

COC(=O)C1=C(C)NC(C)=C(C(=O)OC)C1c1c(-c2ccccc2OC)nc2sccn12
Activity [1]: inactive | IC50 [3]: 0.86 µM | Activity [14]: inactive

CCOC(=O)C1=C(C)NC(C)=C(C(=O)OCC)C1c1c(-c2ccc(Cl)c(Cl)c2Cl)nc2sccn12
inhibition at 10 µM [7]: 92% | Activity [1]: inactive | inhibition (Cavia porcellus [16]): 77% | inhibition at 1 µM [8]: 90% | inhibition at 10 µM [9]: 40% | EC50 [10]: 0.43 µM | inhibition at 100 µM (Aorta [18]): 17% | EC50 [19]: 0.61 µM | IC50 [3]: 0.038 µM | Kd [4]: 3.2 µM | Emax [6]: 46 ms-1

COC(=O)C1=C(C)NC(C)=C(C(=O)OC)C1c1c(-c2ccc(OC)c(OC)c2)nc2sccn12
Activity [1]: inactive | inhibition (Cavia porcellus [16]): 90% | IC50 [3]: 0.45 µM | Activity [14]: inactive

COC(=O)C1=C(C)NC(C)=C(C(=O)OC)C1c1c(C)nc2sc(C)cn12
Activity [1]: inactive | inhibition at 10 µM [9]: 27% | IC50 [3]: 8.83 µM | inhibition (Cavia porcellus [12]): 70% | Activity [14]: inactive

COC(=O)C1=C(C)NC(C)=C(C(=O)OC)C1c1c(-c2cc(OC)ccc2OC)nc2sc(Cl)cn12
inhibition (Cavia porcellus [20]): 91% | Activity [1]: inactive | IC50 [3]: 1.14 µM | Activity [14]: inactive

COC(=O)C1=C(C)NC(C)=C(C(=O)OC)C1c1c(Cl)nc2sc(C)c(C)n12
Activity [1]: inactive | inhibition (Cavia porcellus [16]): 78% | IC50 [3]: 0.32 µM | Kd [4]: 10.9 µM | Emax [6]: 60 ms-1

COC(=O)C1=C(C)NC(C)=C(C(=O)OC)C1c1c(-c2cc(OC)ccc2OC)nc2sc(C)cn12
Activity [1]: inactive | IC50 [3]: 4.89 µM | inhibition (Cavia porcellus [12]): 74% | Activity [14]: inactive

C=CCOC(=O)C1=C(C)NC(C)=C(C(=O)OCC=C)C1c1c(-c2ccc(OC(F)(F)F)cc2)nc2sccn12
inhibition at 100 µM [21]: 77% | Activity [1]: inactive | inhibition at 10 µM [9]: 38% | EC50 [10]: 0.73 µM | EC50 [19]: 1.97 µM | IC50 [3]: 0.0053 µM | Kd [4]: 4.8 µM | inhibition (Cavia porcellus [5]): 90% | inhibition at 100 µM [22]: 88% | Emax [6]: 60 ms-1 | inhibition at 1 µM (Aorta [23]): 31%

COC(=O)C1=C(C)NC(C)=C(C(=O)OC)C1c1c(-c2cccc(OC)c2)nc2sccn12
Activity [1]: inactive | Kd [4]: 34.2 µM | Emax [6]: 60 ms-1

COC(=O)C1=C(C)NC(C)=C(C(=O)OC)C1c1c(C)nc2sc(Cl)cn12
Activity [1]: inactive | Ratio EC50 [17]: 2.6 | IC50 [3]: 0.55 µM | Kd [4]: 42.9 µM | Emax [6]: 60 ms-1

COC(=O)C1=C(C)NC(C)=C(C(=O)OC)C1c1c(-c2ccccc2)nc2n1CCS2
inhibition at 100 µM [21]: 90% | Activity [1]: inactive | Ratio EC50 [24]: 22 | inhibition (Cavia porcellus [16]): 80% | EC50 [10]: 0.39 µM | inhibition at 100 µM (Aorta [18]): 46% | EC50 [19]: 8.63 µM | IC50 [3]: 0.26 µM | inhibition at 100 µM [22]: 78% | Activity [14]: inactive

CCc1cn2c(C3C(C(=O)OC)=C(C)NC(C)=C3C(=O)OC)c(-c3cc(OC)ccc3OC)nc2s1
Activity [1]: inactive | IC50 [3]: 2.16 µM | inhibition (Cavia porcellus [12]): 92% | Activity [14]: inactive

COC(=O)C1=C(C)NC(C)=C(C(=O)OC)C1c1c(-c2ccccc2OC(F)(F)F)nc2sccn12
Activity [1]: inactive | inhibition at 10 µM [9]: 47% | Activity [14]: inactive

COC(=O)C1=C(C)NC(C)=C(C(=O)OC)C1c1c(Cl)nc2sc(C)cn12
Activity [1]: inactive | Activity [14]: inactive

CCOC(=O)C1=C(C)NC(C)=C(C(=O)OCC)C1c1c(-c2ccccc2)nc2sc(C)cn12
inhibition at 10 µM [7]: 84% | Activity [1]: inactive | inhibition (Cavia porcellus [16]): 83% | EC50 [19]: 7.15 µM | IC50 [3]: 0.25 µM | Kd [4]: 14.8 µM | inhibition at 10 µM [25]: 44% | inhibition at 10 µM (Aorta [11]): 5% | Emax [6]: 60 ms-1

COC(=O)C1=C(C)NC(C)=C(C(=O)OC)C1c1c(-c2cc(OC)c(OC)cc2[N+](=O)[O-])nc2sccn12
inhibition (Cavia porcellus [20]): 86% | Activity [1]: inactive | Ratio EC50 [24]: 9 | IC50 [3]: 11.4 µM | Activity [14]: inactive

COC(=O)C1=C(C)NC(C)=C(C(=O)OC)C1c1c(-c2cc(OC)c(OC)c(OC)c2)nc2sc(Cl)cn12
Activity [1]: inactive | Activity [14]: inactive

COC(=O)C1=C(C)NC(C)=C(C(=O)OC)C1c1c(-c2c(OC)ccc(OC)c2[N+](=O)[O-])nc2sccn12
Activity [1]: inactive | Activity [14]: inactive
